Source: PubChem BioAssay
This excerpt belongs to a sample that is enriched for hits.
GSK3A inh: blocks human GSK-3 alpha kinase; P49840; ADP-Glo luminescence, 60 min; inhibition, % at 10 µM; actives 0.1% (n = 320,000);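 active = more than half of replicates show inhibition above 20%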;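 also: GST-tagged GSK-3 alpha with peptide substrate and 25 µM ATP; 0% = DMSO neutral wells and 100% = GW8510 positive control wells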
Target sequence (P49840 whole entry, looked up): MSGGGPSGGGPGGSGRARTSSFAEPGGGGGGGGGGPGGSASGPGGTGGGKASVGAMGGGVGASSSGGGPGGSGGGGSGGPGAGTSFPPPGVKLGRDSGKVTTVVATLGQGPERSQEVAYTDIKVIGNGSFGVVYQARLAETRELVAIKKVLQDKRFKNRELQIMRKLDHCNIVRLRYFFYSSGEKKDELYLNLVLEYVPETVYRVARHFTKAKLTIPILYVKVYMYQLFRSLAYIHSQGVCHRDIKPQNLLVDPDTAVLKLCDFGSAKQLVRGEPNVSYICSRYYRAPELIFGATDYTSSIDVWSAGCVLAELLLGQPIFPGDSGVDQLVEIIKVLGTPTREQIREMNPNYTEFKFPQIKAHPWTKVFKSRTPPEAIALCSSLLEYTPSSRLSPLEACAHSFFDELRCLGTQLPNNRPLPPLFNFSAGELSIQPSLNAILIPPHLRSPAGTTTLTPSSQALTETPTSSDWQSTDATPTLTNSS
GSK3beta inhib: human GSK3beta kinase inhibition; P49841; GST-GSK3beta kinase, ADP-Glo luminescence, 60 min; active compounds read low; activity score (negative = inhibition), % at 10 µM; actives 0.038% (n = 300,000); AID 2097;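 active = more than half of replicate wells score below -50%, meaning over 50% inhibition versus plate controls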;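 also: 0% = median DMSO wells and -100% = median GW8510 positive control wells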
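Assay system: GST-tagged human GSK3beta kinase, cell-free; Input: 1.6 ng GSK3beta; Medium: Tris/MgCl2 kinase buffer; Timing: 60 min enzyme reaction, room temperature; Signal: ADP-Glo luminescence quantifying ADP generated by kinase; Evaluation: score relative to plate controls; Benchmarks: DMSO neutral wells and GW8510 at 20 µM as positive.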
DYRK1A inh: blocks rat Dyrk1A kinase activity. Q63470. ADP-Glo luminescence, NFATc1 peptide. inhibition, % at 12.5 µM. actives 0.43% (n = 310,000); in the data active = inhibition above about 50%;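 also: plate controls were vehicle with enzyme for no effect and no enzyme for full effect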
CDK5 p35 inh: CDK5/p35 (human) kinase inhibition; inhibition, % at 10 µM; actives 0.01% (n = 330,000); Q00535+Q15078; AID 488839; Recombinant CDK5/p35, ADP-Glo luminescence, 60 min;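 active = highest replicate inhibition of at least 50% and at least 75% of replicates reaching 50%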;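 also: plate controls were DMSO neutral control for no effect and GW8510 at 10 µM for full effect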
STK33 kinase inh: human STK33 kinase inhibition. AID 2661. purified STK33, MBP phosphorylation, ADP-Glo luminescence. inhibition, % at 10 µM. actives 0.073% (n = 320,000). Q9BYT3;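 active = inhibition at or above 25%, using the most active replicate where run in duplicate; inactive = inhibition below 25%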
Dyrk1A artifact: interferes with ADP-Glo luciferase readout without Dyrk1A | shares compounds with DYRK1A inh | 1,300 tested, under 10 active | AC50, µM (top dose mostly 12 µM), for the others: at the top dose activity change, negative = inhibition | ADP-Glo luciferase artifact assay, no Dyrk1A, luminescence;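 active = fitted half-maximal dose AC50 no more than ten times the top valid tested dose, with luminescence dropping as dose rises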
An asterisk follows results filed as active; . = no result shown.

SMILES | GSK3A inh | GSK3beta inhib | DYRK1A inh | CDK5 p35 inh | STK33 kinase inh | Dyrk1A artifact
CCC(Sc1nc2sc(C(=O)OC)c(C)c2c(=O)n1N)C(=O)NCC1CCCO1 (centres undefined) | 0 | -1 | 3 | -1 | -1 | .
Cc1cccc(Nc2cc(C)c3c(O)cccc3n2)c1C | 2 | -1 | 68* | -2 | 0 | 7%
S=C1NCCN1CC1CCN(CCCC2CCCC2)CC1 | . | . | . | 0 | . | .
CCN(CC)c1ccc(C=C2C(=O)OC3(CCCCC3)OC2=O)cc1 | -2 | -1 | -2 | 1 | -3 | .
NC(=O)CC(NC(=O)c1ccc(Br)cc1)c1ccc(N2CCN(c3ccccn3)CC2)c([N+](=O)[O-])c1 (centres undefined) | -3 | -7 | 3 | 1 | -1 | .
CC(=O)OCC1OC(n2c(-c3ccc(Cl)cc3)ccc(C#N)c2=S)C(OC(C)=O)C(OC(C)=O)C1OC(C)=O (centres undefined) | . | . | 2 | 2 | . | .
N#Cc1ccc(Oc2ccc(S(=O)(=O)N3CCOCC3)cn2)cc1 | -1 | -2 | 11 | 1 | -1 | .
CC(Sc1nnc2ccccn12)C(N)=O (centres undefined) | -1 | 1 | . | 0 | -1 | .
O=C1N/C(=N/S(=O)(=O)Cc2ccccc2)S/C1=C/c1ccc2c(c1)OCO2 | 71* | -3 | 92* | 1 | 15 | 8%
c1ccc(COc2ncnc3c2ncn3CCCNCc2ccc3c(c2)OCO3)cc1 | . | . | 5 | 1 | . | .
COc1ccc(Cn2c(=O)cc(N)n(-c3ccccc3C)c2=O)cc1 | 2 | -2 | . | . | -1 | .
O=C(Cc1c(F)cccc1Cl)Nc1nc2ccccc2s1 | 0 | 0 | 51* | 2 | 5 | 6%
O=C(Nc1nc2ccccc2s1)c1ccccc1 | 1 | 0 | 24 | -1 | 4 | .
O=c1cc[nH]c2c1ccc1c(=O)cc[nH]c12 | 2 | 0 | 1 | 1 | 5 | .
O=C(NC1CCSC1=O)C1CC(=O)N(c2ccc(F)cc2)C1 (centres undefined) | 0 | 20 | -7 | -1 | 0 | .
O=C(Nc1ccc2ccccc2c1)c1ccccc1F | -6 | -2 | 15 | 1 | 1 | .
O=C(Nc1ccc(F)cc1)C(=O)c1c(O)[nH]c2ccc([N+](=O)[O-])cc12 | -1 | -3 | 57* | 10 | 1 | 7%
COc1ccc2nc3cc(Cl)ccc3c(Nc3ccc(O)c(CN4CCN(C)CC4)c3)c2c1 | . | . | 62* | 2 | . | 9%
COc1c2c(cc3oc(=O)ccc13)OC(C)(C)C=C2 | 3 | -2 | 40 | 3 | 2 | .
CC(C)(C)c1cc(C(=O)Nc2cccnc2)cc(C(=O)Nc2cccnc2)c1 | -1 | 0 | 1 | 1 | 2 | .
Clc1ccc2nc(COc3ccccc3)[nH]c2c1 | -1 | 2 | 54* | 0 | 10 | 9%
COC(=O)c1cc2c([nH]c3ccccc32)c(C)n1 | . | 1 | . | . | . | .
OCC[C@H]1C[C@H](O)[C@@H](O)[C@@]2(CCCO2)O1 | 1 | 1 | 0 | 0 | 0 | .
O=C(/C=C/c1ccccc1)Nc1nc(-c2ccncc2)cs1 | -9 | . | 72* | -1 | -1 | 8%
COc1ccc(CN2CCCC(C(=O)c3cccc(OC(C)C)c3)C2)cc1Cn1cccn1 (centres undefined) | -2 | 1 | 10 | 2 | 0 | .
SMILES | GSK3A inh | GSK3beta inhib | DYRK1A inh | CDK5 p35 inh | STK33 kinase inh | Dyrk1A artifact
COc1cccc(/C=C/C(=C2/C(=O)N(c3ccccc3)N=C2C)c2ccc(C)cc2)c1OC | -1 | 2 | 0 | 1 | -2 | .
COc1ccc2c3c(ccc2c1)C(=O)/C(=C/O)CC3 | . | . | 63* | 5 | . | 9%
CCC(=O)N1CCN(c2ccnc3cc(Cl)ccc23)CC1 | 5 | -7 | 55* | 1 | 4 | 8%
O=C(O)c1cccc(-c2ccc(/C=N/Nc3ccc([N+](=O)[O-])cc3)o2)c1 | 13 | -2 | 60* | 1 | 1 | 8%
O=C(O)c1[nH]c2ccc(Br)cc2c1CCN1C(=O)c2cccc([N+](=O)[O-])c2C1=O | -1 | 1 | 51* | 0 | 3 | 12%
COc1ccc2c(c1)C(=NN)c1cc(OC)ccc1-2 | 1 | -3 | 79* | 0 | 5 | 6%
CCCc1nc2c(=O)n(C)c(=O)nc-2n(C)n1 | . | . | 65* | 0 | . | 6%
O=C(Nc1cccc2nsnc12)c1ccc2c(c1)OCO2 | 0 | 3 | 54* | 0 | 2 | 2%
CC(C)c1nnc(NC(=O)Cn2nc(-c3ccc4c(c3)OCCO4)ccc2=O)s1 | -2 | 1 | 58* | 0 | -2 | 7%
COc1ccc(-c2nn(-c3ccccc3)cc2/C=N/NS(=O)(=O)c2ccccc2)cc1 | -2 | -1 | 6 | -5 | 3 | .
O=C(c1cccc2c1-c1ccccc1/C2=N/O)N1CCCCC1 | 4 | -3 | 60* | -2 | 7 | 10%
CC(C)(C)[C@H]1C=C(C(=O)N2CCN(Cc3ccccc3)CC2)O[C@@H](OCCCCO)C1 | -1 | -6 | 53* | 2 | 1 | 11%
CCOC(=O)N1CCN(C(=O)C(CC(C)C)NS(=O)(=O)c2ccc(C)cc2)CC1 (centres undefined) | . | . | 5 | 0 | . | .
O=C(O)c1ccc(/C=N/Nc2cccc(C(F)(F)F)c2)cc1 | . | . | 9 | 0 | -1 | .
COc1cccc(OCCOc2ccc(/C=C3/SC(=S)NC3=O)cc2)c1 | -2 | -21 | 5 | 1 | 0 | .
O=C(Nc1nc(-c2ccc3c(c2)OCCO3)cs1)c1ccco1 | 1 | -2 | 73* | 0 | 1 | 6%
CN1CCc2c(sc3nc(NN)n(Cc4ccccc4)c(=O)c23)C1 | 2 | 1 | 18 | 2 | 0 | .
CNC(=O)c1cc2c(s1)-c1ccccc1CC2 | 5 | -2 | 53* | 1 | 4 | 10%
CC(=O)OCC1OC(COC(C)=O)(c2ccc(C)cc2)C(OC(C)=O)C1OC(C)=O (centres undefined) | . | . | -5 | -2 | . | .
COc1cc(/C=C2\SC(N)=NC2=O)ccc1O | 6 | 6 | 90* | -1 | 26* | 7%
COc1nc(C)ccc1-c1noc(-c2ccccn2)n1 | 1 | 1 | 57* | 0 | 0 | 8%
O=C(CN1CCN(CC(=O)Nc2ccccc2Cl)CC1)Nc1ccc(F)c(F)c1 | -3 | 0 | 0 | 0 | 0 | .
COc1ccc(C=C2C(=O)c3ccccc3C2=O)cc1O | 8 | -2 | 84* | 11 | 11 | -5%
COc1cc(C(=O)Nc2cccc(-c3nncn3C)c2)cc(OC)c1OC | 0 | 2 | 77* | 1 | 6 | 10%
CC(=O)OC[C@H]1O[C@@H](Oc2cc(O)cc3oc(-c4ccc(O)cc4)cc(=O)c23)[C@H](O[C@@H]2O[C@@H](C)[C@H](O)[C@@H](O)[C@H]2O)[C@@H](O)[C@@H]1O | -1 | . | 8 | -4 | 6 | .
